The subject of assay [1] is Mycobacterium tuberculosis. The assay is described as follows: Antitubercular activity against Mycobacterium tuberculosis H37Rv assessed as inhibition of microbial growth at 6.25 ug/mL. The assay is classed as functional.
In another assay the test system is MOLT-4. The assay is described as follows: Cytotoxicity against human MOLT4 cells. The assay is classed as functional, cell-based. In a few lines: (§1)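 Tested in vitro in the NCI 60 human tumour cell-line panel, with the screen run at the National Cancer Institute. Growth inhibition was read for each line and reported as IC50 in µg/mL.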
A further assay relates to SR. Put plainly: Cytotoxicity against human SR cells. The assay is classed as functional, cell-based. In a few lines: as §1
The subject of a further assay is TK-10. Put plainly: Cytotoxicity against human TK10 cells. The assay is classed as functional, cell-based. The essentials: as §1
In the next assay the test system is NCI-H322M. The assay is described as follows: Cytotoxicity against human NCI-H322M cells. The assay is classed as functional, cell-based. In a few lines: as §1
The subject of the next assay is A498. The assay is described as follows: Cytotoxicity against human A498 cells. The assay is classed as functional, cell-based. The essentials:
as §1

The test system of a further assay is ACHN. The assay is described as follows: Cytotoxicity against human ACHN cells. The assay is classed as functional, cell-based. In a few lines: as §1
The next assay relates to CAKI-1. The assay is described as follows: Cytotoxicity against human Caki1 cells. The assay is classed as functional, cell-based. The essentials: as §1

In brackets after ≈: the same amount, converted by molar mass. Activity calls are given as the source filed them. No cut-off for these calls is given here.

Regarding `C=C1C(=O)OC2C(=O)[C@H](C)CCC/C(C)=C/CC[C@@]3(C)O[C@@H]3C[C@@H]12` (stereo not given in full), in assay [1], the inhibition entry was “inactive”.
Take `C=C1C(=O)O[C@H]2C(=O)[C@H](C)CCC[C@](C)(OO)/C=C/C[C@@]3(C)O[C@@H]3C[C@@H]12` [UPROLIDE H]: the IC50 with MOLT-4 came out at 0.01 µg/mL (≈ 0.0274 µM); with SR, 0.07 µg/mL (≈ 0.192 µM). Besides, the inhibition entry in assay [1] was “inactive”.
In the case of `C=C1C(=O)O[C@H]2C(=O)[C@H](C)CCC/C(C)=C/CC[C@@]3(C)O[C@@H]3C[C@@H]12`, the IC50 with TK-10 stood at 0.13 µg/mL (≈ 0.391 µM); in the assay with NCI-H322M it was 0.9 µg/mL (≈ 2.71 µM).
As for `C=C[C@H]1CC[C@H]2[C@@H]3CC=C4C[C@@H](O[C@@H]5OC[C@@H](O)[C@H](O)[C@H]5O)CC[C@]4(C)[C@H]3CC[C@]12C`, the IC50 was determined as 4.2 µg/mL (≈ 9.71 µM) in the assay with A498, 2.8 µg/mL (≈ 6.47 µM) in the assay on ACHN and 6.6 µg/mL (≈ 15.3 µM) in the assay with CAKI-1. For the same compound, the inhibition at 6.25 µg/mL in assay [1] was 52%.

The values above are taken from ChEMBL document CHEMBL1150625, “New terpenoid constituents from Eunicea pinta” (J Nat Prod, 2002).
